pIC50: −log10 of the molar value. Like-named read-outs stand apart in the source and are kept apart here. Each block holds one molecule with its values, some of them ahead of it.
Experiments:
[1] = assay type: in vivo, human
[2] = assay type: in vivo, human; remark: listed apart in the source
[3] = cited from earlier work
[4] = target: T1, P-gp (Homo sapiens, UniProt P08183); assay type: in vivo
[5] = target: T1, P-gp; conditions: single dose venetoclax 100 mg, female healthy volunteers; cited from earlier work
[6] = test system: CYP3A; experiment: Ritonavir-venetoclax drug interaction study, observed exposure ratios; assay type: in vivo, human
Method in brief: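 20 female subjects, […], all drugs given orally; serial blood sampling for plasma levels of both the test compound and the CYP3A inhibitor. Validated assays had LLOQ 2.11 ng/mL (test compound) and 9.73 ng/mL (inhibitor), bias -4.7% to 7.1%, and CV 1.6% to 9.6%. Ratio is Cmax or AUC on coadministration over dosing alone; AUC96 runs 0–96 h postdose.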

[7] = fed conditions; cited from earlier work
[8] = Cohort 1: venetoclax 10 mg with single dose ritonavir 50 mg vs venetoclax alone, period 1 day 1 vs period 2 day 1
[9] = Cohort 2: venetoclax 10 mg with single dose ritonavir 100 mg vs venetoclax alone, period 1 day 1 vs period 2 day 1
[10] = Cohort 3: venetoclax 10 mg with ritonavir 50 mg q.d. for 11 days vs venetoclax alone, multiple-dose effect, period 1 day 1 vs period 2 day 11

T1 sequence (P08183 whole entry): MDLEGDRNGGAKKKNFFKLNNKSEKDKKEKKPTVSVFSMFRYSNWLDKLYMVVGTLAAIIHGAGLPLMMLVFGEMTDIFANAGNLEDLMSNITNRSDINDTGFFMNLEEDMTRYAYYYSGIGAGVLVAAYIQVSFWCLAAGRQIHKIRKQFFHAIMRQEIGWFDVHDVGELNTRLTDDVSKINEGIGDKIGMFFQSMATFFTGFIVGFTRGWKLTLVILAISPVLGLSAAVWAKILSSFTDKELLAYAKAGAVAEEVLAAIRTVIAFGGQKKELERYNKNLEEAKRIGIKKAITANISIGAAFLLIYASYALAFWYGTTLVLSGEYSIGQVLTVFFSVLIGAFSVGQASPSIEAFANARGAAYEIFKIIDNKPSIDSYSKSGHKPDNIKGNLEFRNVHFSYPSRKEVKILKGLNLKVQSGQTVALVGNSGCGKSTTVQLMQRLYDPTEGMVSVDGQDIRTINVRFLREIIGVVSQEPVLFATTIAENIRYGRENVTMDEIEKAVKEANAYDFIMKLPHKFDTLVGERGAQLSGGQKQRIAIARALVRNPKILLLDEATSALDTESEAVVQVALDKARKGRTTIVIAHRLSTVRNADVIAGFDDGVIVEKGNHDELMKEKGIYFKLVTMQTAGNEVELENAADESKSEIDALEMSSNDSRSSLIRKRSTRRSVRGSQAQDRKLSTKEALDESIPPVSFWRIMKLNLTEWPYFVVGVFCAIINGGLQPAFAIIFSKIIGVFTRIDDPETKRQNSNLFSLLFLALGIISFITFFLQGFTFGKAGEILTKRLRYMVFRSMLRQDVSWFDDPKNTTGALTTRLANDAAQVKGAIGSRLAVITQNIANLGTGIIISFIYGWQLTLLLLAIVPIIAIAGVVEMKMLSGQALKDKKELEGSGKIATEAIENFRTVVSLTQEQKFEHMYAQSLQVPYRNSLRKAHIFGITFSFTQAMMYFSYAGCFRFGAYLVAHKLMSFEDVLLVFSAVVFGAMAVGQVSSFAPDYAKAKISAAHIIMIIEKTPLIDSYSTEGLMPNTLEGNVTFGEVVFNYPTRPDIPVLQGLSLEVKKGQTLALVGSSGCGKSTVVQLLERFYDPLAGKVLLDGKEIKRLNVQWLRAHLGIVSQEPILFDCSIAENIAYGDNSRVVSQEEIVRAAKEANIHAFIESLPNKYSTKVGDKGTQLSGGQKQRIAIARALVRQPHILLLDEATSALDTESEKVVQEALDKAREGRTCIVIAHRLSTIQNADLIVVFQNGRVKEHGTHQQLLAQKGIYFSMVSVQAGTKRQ

CL BSV (between subject variability) ([1]; RTV-VEN model): 17.9 %CV
V2 BSV (between subject variability) ([1]; RTV-VEN model): 54.7 %CV
V2 (volume of central compartment) ([1]; RTV-VEN model final estimate): 30.7 L
Ka (absorption rate constant) ([1]; RTV-VEN model final estimate, first-order absorption): 1.17 day⁻¹
SMILES: CC(C)c1nc(CN(C)C(=O)N[C@H](C(=O)N[C@@H](Cc2ccccc2)C[C@H](O)[C@H](Cc2ccccc2)NC(=O)OCc2cncs2)C(C)C)cs1 [ritonavir]

CL BSV (between subject variability) ([2]; VEN-DIG model): 12.3 %CV
V2 BSV (between subject variability) ([2]; VEN-DIG model): 28.9 %CV
ALAG (absorption lag time) ([2]; VEN-DIG model final estimate): 0.536 h
Fe (fraction of administered drug excreted into the urine) ([2]; VEN-DIG model final estimate): 0.438%
Ka (first-order absorption rate constant) ([2]; VEN-DIG model final estimate): 0.777 h⁻¹
V2 (volume of central compartment) ([2]; VEN-DIG model final estimate): 150 L
V3 (volume of peripheral compartment) ([2]; VEN-DIG model final estimate): 592 L
clearance ([2]; female, human, plasma, oral): 262 mL/min
increase of digoxin bioavailability ([4]; with venetoclax): 8%
SMILES: C[C@H]1O[C@@H](O[C@H]2[C@@H](O)C[C@H](O[C@H]3[C@@H](O)C[C@H](O[C@H]4CC[C@@]5(C)[C@H](CC[C@@H]6[C@@H]5C[C@@H](O)[C@]5(C)[C@@H](C7=CC(=O)OC7)CC[C@]65O)C4)O[C@@H]3C)O[C@@H]2C)C[C@H](O)[C@@H]1O [digoxin]
absolute bioavailability [3]: ~ 80%
changes in digoxin half-life or renal clearance [5]: no changes
increase in digoxin AUC [5]: 9%
increase in digoxin Cmax [5]: 35%

CL BSV (between subject variability) ([2]; VEN-DIG model): 22 %CV
ALAG (absorption lag time) ([2]; VEN-DIG model final estimate): 1.72 h
Ka (first-order absorption rate constant) ([2]; VEN-DIG model final estimate): 0.209 h⁻¹
V2 (volume of central compartment) ([2]; VEN-DIG model final estimate): 19.1 L
V3 (volume of peripheral compartment) ([2]; VEN-DIG model final estimate): 25.4 L
AUCinf ratio, Observed Central value [6, 8]: 6.1
Cmax ratio, Observed Central value [6, 8]: 2.4
AUCinf ratio, Observed Central value [6, 9]: 8.1
Cmax ratio, Observed Central value [6, 9]: 2.3
AUC96 ratio, Observed Central value [6, 10]: 7.9
Cmax ratio, Observed Central value [6, 10]: 2.4
pIC50 [4]: 6.42
CL BSV (between subject variability) ([1]; RTV-VEN model): 32.6 %CV
T50 BSV (between subject variability) ([1]; RTV-VEN model): 26.1 %CV
V2 BSV (between subject variability) ([1]; RTV-VEN model): 64 %CV
V2 (volume of central compartment) ([1]; RTV-VEN model final estimate): 26.8 L
V3 (volume of peripheral compartment) ([1]; RTV-VEN model final estimate): 83.5 L
Kamax (maximum absorption rate constant) ([1]; RTV-VEN model final estimate, time-dependent absorption): 4.76 day⁻¹
γ (shape factor) ([1]; RTV-VEN model, fixed, estimated value from venetoclax combined data): 5 (fixed ^*)
SMILES: CC1(C)CCC(CN2CCN(c3ccc(C(=O)NS(=O)(=O)c4ccc(NCC5CCOCC5)c([N+](=O)[O-])c4)c(Oc4cnc5[nH]ccc5c4)c3)CC2)=C(c2ccc(Cl)cc2)C1 [venetoclax, Venetoclax]
half-life [7]: ~ 15 hours

Source: publication PMC7214649 (Clinical and Translational Science, 2020)
